Bioassay records as filed in PubChem.
PolyA inhibitor = polyadenylation inhibitors in yeast reporter cells, primary screen, luminescence, S. cerevisiae. S. cerevisiae SKY197-pL101 polyadenylation reporter, beta-gal luminescence; efflux-impaired pdr1/pdr3 knockout yeast; score 100 = 6 SD above DMSO. actives 0.02% (n = 300,000). activity score, % at 12 µM;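 active = lowest replicate activity score at least 50, where 100 means six control SD above control mean; inconclusive = lowest score under 50 but half or more replicates reach 50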;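 note: yeast exposed to compound for 9 h at 30 °C; higher score means more reporter readthrough which indicates perturbed polyadenylation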
Lmaj promast = Leishmania major promastigote growth inhibition, primary screen; actives 9% (n = 200,000); AID 1063, 2008; inhibition, % at 10 µM; Leishmania major promastigotes, resazurin fluorescence viability; in the data active = inhibition above about 50%;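 note: promastigotes grown with compound for 44 hours at 28 °C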
NALP3 yeast inh = NALP3 inflammasome inhibitors in reconstituted yeast, primary screen, luminescence, uHTS | Yeast reconstituted NLRP3/ASC/caspase-1, beta-gal luminescence, 24 h | inhibition, % at 10 µM | actives 0.39% (n = 330,000);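 active = inhibition of 50% or more; inactive = inhibition below 50%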;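 note: plate controls were induced DMSO wells for no effect and uninduced yeast grown without galactose for full effect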
NALP1 yeast inh = NALP1 inflammasome inhibitors in reconstituted yeast, colorimetric, S. cerevisiae, triplicate retest. inhibition, % at 10 µM. AID 2071, 2009. actives 0.61% (n = 280,000). S. cerevisiae NALP1/ASC/caspase-1 growth, X-gal OD620, 72 h; in the data active = inhibition mostly above about 24%, no sharp cut-off; inactive = mostly below about 32%
T cruzi inh = inhibitors of intracellular T. cruzi growth, primary screen, luminescence, NIH3T3 host cells. T. cruzi beta-gal in NIH3T3, 90 h. inhibition, % (concentration not given with the values). actives 1.4% (n = 300,000). AID 1885, 2009;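 active = mean inhibition across valid replicates above about 55%, limit read from the data; inconclusive = mean below that limit but half or more replicates reach it; inactive = mean below it, under half of replicates reach it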;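 note: signal also drops with host cell toxicity which is not excluded here; 0% = plate median of DMSO wells and 100% = zero luminescence signal; higher percent means less beta-gal luminescence so fewer parasites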
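assay system = mouse NIH/3T3 fibroblasts infected with β-gal-expressing T. cruzi Tulahuen C4 | input = 5,000 NIH/3T3 host cells per well | buffer or medium = DMEM plus 2% FBS | timing = 3 h host attachment, then at least 90 h co-culture | measured by = GalScreen luminescence, 60 min | evaluation = luminescence reflecting intracellular parasite burden, expressed as percent inhibition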
Calb FLC = C. albicans growth inhibition with fluconazole, primary screen, CaCi-2 strain, Alamar Blue fluorescence | C. albicans CaCi-2 (fluconazole-resistant clinical isolate) + fluconazole, 48 h | growth inhibition, % (test concentration not listed) | actives 0.57% (n = 300,000) | AID 1979, 2009;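 active = growth inhibition above about 58% in most replicates, limit read from the data, passing the limit was not always enough; inconclusive = exactly half the replicates above a set limit; inactive = most replicates below a set limit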;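 note: all wells also contain fluconazole at 8 µg/ml as a sub-toxic cotreatment; 0% = median of DMSO wells and 100% = median of geldanamycin control wells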
* hit, by the source's call; ? = inconclusive; nt = not tested or not shown. Only a selection was taken, and hits are over-represented in it overall.

SMILES	PolyA inhibitor	Lmaj promast	NALP3 yeast inh	NALP1 yeast inh	T cruzi inh	Calb FLC
COc1cccc(/C=C/C(=O)c2cccc([N+](=O)[O-])c2)c1	-6.6	97.5*	6.3	-4.8	-16.8	10.0
COc1ccc(/C=C/C(=O)OCc2nc3ccccc3c(=O)[nH]2)c(OC)c1	-6.5	nt	12.3	-1.5	-0.1	-6.9
COc1ccc(NC(=O)/C(Cl)=C(/Cl)S(=O)Cc2ccc(Cl)cc2)cn1 (configuration not stated)	nt	100.4*	11.8	-2.5	nt	nt
CS(=O)(=O)N(CC(=O)NCc1ccccc1)Cc1ccc(Cl)cc1	-10.6	-3.2	3.0	7.1	5.6	4.4
O=C(NCCc1c[nH]c2ccccc12)/C(=C\c1ccco1)NC(=O)c1ccco1	4.7	55.5*	6.0	19.5	-10.1	?
CC1Cc2ccccc2N1S(=O)(=O)c1cccc(C(=O)N2CC(=O)Nc3ccccc32)c1 (configuration not stated)	-10.4	nt	4.1	-4.2	4.9	4.7
CC(=O)Nc1ccc2c(c1)ncn2-c1ccc(C)cc1	nt	-5.1	-6.3	11.5	nt	-5.3
O=C(Oc1cccc(NC2=NS(=O)(=O)c3ccccc32)c1)c1cccnc1	-1.7	-4.0	13.8	2.3	-3.3	0.8
O=C(NCc1ccc(F)cc1)C(c1ccccc1)N(CC1CCCO1)C(=O)Cn1nnc2ccccc21 (configuration not stated)	-10.6	4.1	-0.5	8.7	15.2	91.6*
N#Cc1c[nH]n2c(=O)c3c(nc12)CCCC3	0.6	-4.1	14.7	-12.0	-5.6	-22.8
CN(c1ccccc1)S(=O)(=O)c1cccc(NC(=O)CSc2nccc(=O)[nH]2)c1	nt	nt	12.0	nt	nt	nt
CCOC(=O)c1c(-c2ccc(C)cc2)csc1NC(=O)CCN1CCOCC1	-39.8	97.2*	nt	25.1	-11.7	34.1
CCN(CC)c1ccc(/C=N/N2CCN(Cc3ccccc3)CC2)c(O)c1	-16.4	92.4*	29.6	30.7	23.4	-4.4
CC(CS(=O)(=O)c1ccc2ccccc2c1)N1CCN(C2CCCCC2)CC1 (configuration not stated)	nt	82.5*	nt	nt	nt	nt
O=S(=O)(CC(CN1CCCC1)N1CCCC1)c1ccc2ccccc2c1 (configuration not stated)	15.4	100.5*	40.9	51.7*	9.8	-2.9
CC(C)(C)NC(=O)c1ccc(COc2ccccc2Br)o1	4.4	78.2*	7.0	30.7	4.1	-3.5
Nc1c(N2CCCC2)cc(Cl)c2nonc12	-29.4	86.4*	15.7	-0.9	-30.1	-1.8
O=S(=O)(c1cc(Br)c(Cl)s1)N1CCCC1	-24.3	nt	33.6	39.6	6.1	-0.3
CC1CCCN(Cc2c(O)ccc3c(=O)c(-c4nc5ccccc5s4)c(N)oc23)C1 (configuration not stated)	-1.2	100.7*	14.5	6.5	42.5	81.0*
Cc1nc2ccccc2nc1OCC(=O)NCC(F)(F)F	16.7	58.3*	18.5	17.6	-22.8	-6.3
Fc1ccc(N2CCN(C3=Nc4cccc5cccc3c45)CC2)cc1	0.6	98.0*	35.7	5.2	64.0*	-1.6
COc1ccccc1CC(=O)c1ccc(OCc2ccccc2)cc1	?	nt	28.3	nt	-2.2	3.5
Cc1ccc(C(C)C)c(OCC(O)CN2CC(C)OC(C)C2)c1 (configuration not stated)	-28.1	95.5*	7.2	15.5	-15.5	-1.6
COc1ccc(C2C3=C(CCCC3=O)Nc3ccc4ncccc4c32)cc1OC (configuration not stated)	7.4	74.8*	-9.6	9.5	26.4	3.8
CC(=O)N1CCN(S(=O)(=O)c2cccc(C(=O)OCc3ccc(C(C)(C)C)cc3)c2)CC1	nt	nt	8.7	nt	nt	nt
SMILES	PolyA inhibitor	Lmaj promast	NALP3 yeast inh	NALP1 yeast inh	T cruzi inh	Calb FLC
COc1ccc(C(C)NC(=O)Cc2cccs2)cc1 (configuration not stated)	-3.7	nt	29.2	14.2	-18.9	-7.1
CC(C)Oc1ccc(C(=O)Nc2nc3ccccc3[nH]2)cc1	2.0	nt	10.9	0.0	33.1	12.5
COc1ccc(/C=N/Nc2cc(C)nc3c(C)cccc23)cc1	0.5	nt	40.1	22.2	74.2*	-19.9
Cc1cc(C)nc(SCc2nnc(SCc3ccccc3Cl)o2)n1	-15.4	11.0	20.1	38.7	-5.6	9.3
Cc1cc(C)n(C(=O)c2ccc(C)c(S(=O)(=O)N3CCCCC3)c2)n1	2.1	-0.9	3.3	-14.8	-2.4	?
O=C(C[C@H]1C/C=C\CC[C@H](Cc2ccc(F)cc2)C(=O)OC[C@H]2CCCN2C1=O)N[C@@H](CO)Cc1ccccc1	nt	nt	9.5	nt	nt	nt
O=C(CN1CCC(c2nc3ccccc3s2)CC1)N1CCCCC1	-2.7	-3.5	9.3	14.7	8.6	-4.3
CCN(CC(=O)Nc1cc(Cl)ccc1C)C(=O)COc1cccc2c1OC(C)(C)C2	-2.7	nt	2.3	19.3	4.1	-3.9
COc1ccc(Nc2ccnc3ccccc23)cc1	-2.3	100.6*	5.0	22.6	13.5	-5.6
CC(C)Oc1ccc(Cc2cnc(=S)[nH]c2N)cc1	-16.3	-7.5	16.4	7.9	8.2	-5.1
O=c1c(Cl)c(NCc2ccco2)cnn1C12CC3CC(CC(C3)C1)C2	-8.1	3.8	18.3	16.2	12.0	-25.8
COC(=O)c1ccc(C(=O)OC)c(NC(=O)CSc2cccc[n+]2[O-])c1	-2.0	98.0*	7.9	4.3	16.7	112.6*
COc1cccc(-c2nnc3sc(C4CCCCC4)nn23)c1	-4.3	5.3	-15.5	36.8*	21.1	4.9
CC(C)[C@H](NC(=O)C1CCN(S(=O)(=O)c2ccc(F)cc2)CC1)C(=O)NCc1ccco1	0.4	nt	8.4	15.9	9.9	-5.7
CCC(C)NCCOCCOc1ccc(C)cc1Br (configuration not stated)	-9.4	89.8*	20.2	31.1	44.2	-20.0
COc1ccc(Br)cc1S(=O)(=O)n1ccnc1	26.5	62.9*	-18.9	17.2	-0.4	3.9
COc1ccccc1N1CCN(C(=O)Nc2ccc(F)c(Cl)c2)CC1	-2.3	16.0	17.2	-2.7	-8.9	1.4
